Data set [1] concerns the target T1, Vasopressin V1b receptor (Homo sapiens, UniProt P47901).
T1 sequence (P47901 whole entry): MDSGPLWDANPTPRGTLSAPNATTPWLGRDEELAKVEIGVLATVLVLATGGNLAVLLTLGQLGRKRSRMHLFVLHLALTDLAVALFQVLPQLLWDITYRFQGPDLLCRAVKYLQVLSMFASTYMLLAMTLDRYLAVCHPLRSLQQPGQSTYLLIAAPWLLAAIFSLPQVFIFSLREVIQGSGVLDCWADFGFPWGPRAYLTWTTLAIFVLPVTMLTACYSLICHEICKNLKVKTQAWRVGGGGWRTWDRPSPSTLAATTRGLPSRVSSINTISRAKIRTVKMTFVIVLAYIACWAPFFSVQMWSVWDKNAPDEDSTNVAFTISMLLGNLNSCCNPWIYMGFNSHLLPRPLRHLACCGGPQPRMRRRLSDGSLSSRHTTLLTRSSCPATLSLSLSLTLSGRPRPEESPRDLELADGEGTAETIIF
Briefly: Displacement of [3H]-AVP from human vasopressin V1B receptor expressed in CHO cells. It is filed as cell-based. The method, boiled down:
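Whole-cell binding in CHO cells expressing human receptor, [³H]AVP tracer, increasing compound concentrations; nonspecific binding with 10 µM lysine vasopressin. Affinity (Ki) from non-linear regression of specific binding versus concentration; mean of at least 2 independent experiments run in duplicate.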

A further data set addresses T2, Oxytocin receptor (Homo sapiens, UniProt P30559).
T2 sequence (P30559 whole entry): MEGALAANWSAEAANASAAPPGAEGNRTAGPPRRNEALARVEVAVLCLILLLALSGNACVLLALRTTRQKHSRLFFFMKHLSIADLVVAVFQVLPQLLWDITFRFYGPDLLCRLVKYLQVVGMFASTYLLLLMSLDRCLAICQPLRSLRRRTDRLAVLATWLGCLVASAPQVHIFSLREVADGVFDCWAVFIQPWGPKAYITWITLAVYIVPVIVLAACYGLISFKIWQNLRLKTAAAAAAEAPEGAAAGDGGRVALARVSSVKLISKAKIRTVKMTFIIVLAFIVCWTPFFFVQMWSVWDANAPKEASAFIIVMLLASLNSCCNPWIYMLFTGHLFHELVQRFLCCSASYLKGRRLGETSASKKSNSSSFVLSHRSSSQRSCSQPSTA
Briefly: Displacement of [3H]oxytocin from human oxytocin receptor expressed in CHO cells. The class given is cell-based. The method, boiled down: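 Intact CHO cells expressing human receptor incubated with [³H]oxytocin plus increasing compound concentrations; 10 µM oxytocin defines nonspecific binding. Ki obtained by non-linear regression of specific binding against compound concentration; values averaged from at least 2 independent duplicate experiments.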
In general terms: Displacement assays read how much labelled ligand stays bound in the presence of the test substance.

The target of data set [2] is 5-hydroxytryptamine receptor 6 (Homo sapiens) (UniProt P50406). Description: Binding affinity to 5HT6 receptor.
The next data set deals with Vasopressin V1a receptor (Homo sapiens, UniProt P37288). Briefly: Displacement of [3H]-AVP from human vasopressin V1A receptor expressed in CHO cell membranes. Summed up: (§1)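 Membranes from CHO cells expressing the human receptor incubated with [³H]AVP and increasing compound concentrations. Nonspecific binding defined with 10 µM lysine vasopressin. Specific binding plotted against compound concentration; affinity derived by non-linear regression. Mean of at least 2 independent experiments in duplicate.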

For the next data set, the target named is Vasopressin V2 receptor (Homo sapiens, UniProt P30518). Description: Displacement of [3H]-AVP from human vasopressin V2 receptor expressed in CHO cell membranes. The method, boiled down: as §1
Data set [3] has as its target T1, Vasopressin V1b receptor. Description: Antagonist activity at human vasopressin V1B receptor expressed in CHO cells assessed as inhibition of AVP-induced calcium mobilisation by luciferase reporter gene assay. The class given is functional, cell-based.
A short description of data set [4]: Solubility of the compound at pH 7.4. The class given is physicochemical. The settings on record: buffer. Summed up:
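Kinetic solubility measured at pH 7.4, reported in mg/L.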

Data set [5] is described as follows: Lipophilicity, log D of the compound at pH 7.4. The class given is physicochemical. The settings on record: buffer.

This note sets out measurements from ChEMBL document CHEMBL1777716, “Identification and optimisation of novel sulfonamide, selective vasopressin V1B receptor antagonists” (Bioorg Med Chem Lett, 2011).

pIC50, pKi: −log10 of the molar value. Values after ≈ are worked out from the molar mass of the structure shown. Active and inactive are the calls of the source. The rule behind the calls is not given here. Non-standard residues stand in square brackets, D forms with d. Residues, ends and D or L forms follow the SMILES beside them. *: point of attachment. 2Nal = N[C@@H](Cc1ccc2ccccc2c1)C(=O)O; Mtr = COc1cc(C)c(S(=O)(=O)*)c(C)c1C; Piperidide = C1CCN(*)CC1

Sequence of Vasopressin V1a receptor (P37288 whole entry): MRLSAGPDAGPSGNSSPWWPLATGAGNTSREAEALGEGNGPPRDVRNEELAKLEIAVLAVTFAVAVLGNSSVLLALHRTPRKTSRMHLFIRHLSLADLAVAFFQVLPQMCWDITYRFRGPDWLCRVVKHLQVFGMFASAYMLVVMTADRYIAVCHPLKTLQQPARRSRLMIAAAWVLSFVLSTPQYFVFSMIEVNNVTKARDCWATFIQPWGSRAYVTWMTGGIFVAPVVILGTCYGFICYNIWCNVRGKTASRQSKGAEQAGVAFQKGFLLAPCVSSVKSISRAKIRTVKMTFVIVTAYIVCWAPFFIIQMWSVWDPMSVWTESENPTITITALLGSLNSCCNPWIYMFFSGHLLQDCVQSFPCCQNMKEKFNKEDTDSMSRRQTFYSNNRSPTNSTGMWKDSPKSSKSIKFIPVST
Sequence of 5-hydroxytryptamine receptor 6 (Homo sapiens) (P50406 whole entry): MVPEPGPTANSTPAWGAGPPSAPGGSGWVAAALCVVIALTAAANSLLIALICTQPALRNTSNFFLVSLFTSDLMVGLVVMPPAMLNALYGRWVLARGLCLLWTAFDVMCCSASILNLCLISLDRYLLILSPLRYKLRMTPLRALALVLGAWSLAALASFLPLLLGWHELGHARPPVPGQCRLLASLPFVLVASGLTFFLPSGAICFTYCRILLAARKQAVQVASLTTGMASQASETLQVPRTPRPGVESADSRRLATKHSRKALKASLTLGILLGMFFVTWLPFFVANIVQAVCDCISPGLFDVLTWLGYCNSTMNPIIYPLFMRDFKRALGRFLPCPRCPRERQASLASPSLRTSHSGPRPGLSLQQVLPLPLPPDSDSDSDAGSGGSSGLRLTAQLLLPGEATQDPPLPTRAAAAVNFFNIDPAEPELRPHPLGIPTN
Sequence of Vasopressin V2 receptor (P30518 whole entry): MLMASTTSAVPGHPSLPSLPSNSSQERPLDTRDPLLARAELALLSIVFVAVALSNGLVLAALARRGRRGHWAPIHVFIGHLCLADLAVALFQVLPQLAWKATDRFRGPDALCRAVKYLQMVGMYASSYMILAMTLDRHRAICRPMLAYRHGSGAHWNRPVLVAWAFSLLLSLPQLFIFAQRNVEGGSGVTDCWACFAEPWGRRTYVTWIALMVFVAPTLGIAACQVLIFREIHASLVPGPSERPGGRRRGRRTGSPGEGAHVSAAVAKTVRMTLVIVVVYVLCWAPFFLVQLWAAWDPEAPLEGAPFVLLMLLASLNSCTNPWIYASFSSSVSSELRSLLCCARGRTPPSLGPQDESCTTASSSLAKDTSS

On to `COc1ccc2c(c1)c(CC(=O)N1CCCNCC1)c(C)n2S(=O)(=O)c1ccc(OC)c(C)c1C`, for which the negative logarithm of the Ki (pKi) is 6.74 on Vasopressin V1b receptor [1] and 6.49 at Oxytocin receptor. As to `COc1ccc(S(=O)(=O)n2c(C)c(C(=O)NCCCN3CCN(C)CC3)c3ccccc32)c(C)c1C`, the pKi at Vasopressin V1b receptor [1] is 6.25. As for `COc1ccc(S(=O)(=O)n2c(C)c(C(=O)N3CCCNCC3)c3cc(F)ccc32)c(C)c1C`, the pKi at Vasopressin V1b receptor [1] is 6.51. Same read-out and setting: with `COc1cc(C)c(S(=O)(=O)N[C@@H](Cc2ccccc2)C(=O)N[C@H](Cc2ccccc2)C(=O)N2CCCCC2)c(C)c1C` the figure was under 5.00. Same read-out and setting: in the case of `COc1cc(C)c(S(=O)(=O)N[C@@H](Cc2ccccc2)C(=O)NCCN2CCN(C)CC2)c(C)c1C` it was 6.30; in that of `COc1cc(C)c(S(=O)(=O)N[C@@H](Cc2ccccc2)C(=O)NCC(=O)N2CCCCC2)c(C)c1C` (Mtr-Phe-Gly-Piperidide), under 5.00; in that of `COc1ccc(S(=O)(=O)n2c(C)c(C(=O)N3CCCNCC3)c3cc(C)ccc32)c(C)c1C`, 6.10.

As for `COc1cc(C)c(S(=O)(=O)N[C@@H](Cc2ccccc2)C(=O)N2CCCN(C)CC2)c(C)c1C`, at Vasopressin V1b receptor [1], the pKi was 5.49. In the case of `COc1ccc(S(=O)(=O)N2CC(C(=O)NCCCN3CCN(C)CC3)c3ccccc32)c(C)c1C` (centres undefined), the negative-log Ki (pKi) at Vasopressin V1b receptor [1] was 5.92. The result in data set [2] was Active. `COc1cc(C)c(S(=O)(=O)N[C@@H](Cc2ccccc2)C(=O)N[C@@H](Cc2ccccc2)C(=O)N2CCCCC2)c(C)c1C` gave a pKi at Vasopressin V1b receptor [1] of 6.20. Still for that read-out and setting: with `COc1cc(C)c(S(=O)(=O)N[C@@H](Cc2ccccc2)C(=O)N[C@@H](Cc2ccc3ccccc3c2)C(=O)N2CCCCC2)c(C)c1C` (Mtr-Phe-[2Nal]-Piperidide) the figure was under 5.00; with `COc1cc(C)c(S(=O)(=O)N[C@@H](Cc2ccccc2)C(=O)NCCCN2CCOCC2)c(C)c1C`, 5.00.

In turn, `COc1ccc(S(=O)(=O)n2c(C)c(CC(=O)N(C)CCc3ccccn3)c3cc(F)ccc32)c(C)c1C` had a pKi on Vasopressin V1b receptor [1] of 6.59. The same measure, in the same setting: with `COc1cc(C)c(S(=O)(=O)N[C@@H](Cc2ccccc2)C(=O)NCCCN2CCN(C)CC2)c(C)c1C` the figure was 6.60. On the same count and under the same terms, in the case of `COc1cc(C)c(S(=O)(=O)N[C@@H](Cc2ccccc2)C(=O)NCCCN2CCC(C)CC2)c(C)c1C` it was 5.60; in that of `COc1ccc(S(=O)(=O)n2c(C)c(C(=O)N3CCCN(C)CC3)c3ccccc32)c(C)c1C`, 6.30; in that of `COc1ccc(S(=O)(=O)n2c(C)c(CC(=O)NCCCN3CCN(C)CC3)c3cc(F)ccc32)c(C)c1C`, 6.37.

As for `COc1ccc2c(c1)c(C(=O)N1CCCNCC1)c(C)n2S(=O)(=O)c1ccc(OC)c(C)c1C`, the pKi on Vasopressin V1b receptor [1] is 6.72; at Vasopressin V1a receptor, under 5.00; at Vasopressin V2 receptor, under 5.00; at Oxytocin receptor it was under 5.00. Also, the negative logarithm of the IC50 (pIC50) on Vasopressin V1b receptor [3] was 6.43. Further, the solubility in data set [4] came out at 72 µg/mL (≈ 148 µM). In data set [5], the logD worked out at 2. With `COc1cc(C)c(S(=O)(=O)N[C@@H](Cc2ccccc2)C(=O)NC(Cc2ccc3c(N)nccc3c2)C(=O)N2CCCCC2)c(C)c1C` (some centres undefined), the pKi at Vasopressin V1b receptor [1] is 7.20. At Vasopressin V1b receptor [1], `COc1cc(C)c(S(=O)(=O)N[C@@H](Cc2ccccc2)C(=O)N(C)CCCN2CCN(C)CC2)c(C)c1C` gave a pKi of 6.00. On the same count and under the same terms, with `COc1cc(C)c(S(=O)(=O)N[C@@H](Cc2ccccc2)C(=O)NCCCN(C)C)c(C)c1C` the figure was 5.70.

As usually defined, the pKi is the Ki on a negative log10 scale, so that one unit is a factor of ten. Read a high pKi as a small Ki. The pIC50 is the IC50 on a negative log10 scale, so that one unit is a factor of ten. As a reminder, the solubility is the concentration that dissolves in the medium under given conditions. Read a low solubility as a poorly soluble substance. By logD is commonly meant the decadic logarithm of the distribution of all forms, ionised or not, between an organic phase and buffer at a given pH. A low value points to lower lipophilicity.
